In ChEMBL document CHEMBL3124879, “Synthesis and evaluation of 2-(1H-indol-3-yl)-4-phenylquinolines as inhibitors of cholesterol esterase” (Bioorg Med Chem Lett, 2014):

How the values were obtained:
Bos taurus [1] = species on record: Bos taurus; test: Inhibition of bovine chymotrypsin assessed as residual activity at 5 uM relative to control
Summary of the method: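 Residual chymotrypsin activity is measured with the inhibitor present at a single concentration (5). Assays are run in duplicate, and activity is expressed relative to an uninhibited control.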

[2] = Inhibition of porcine cholesterol esterase using para-nitrophenyl butyrate as substrate preincubated for 5 mins by spectrophotometric analysis; parameters: species or system Sus scrofa
Summary of the method: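 CEase assay on the porcine enzyme with para-nitrophenyl butyrate in 100 mM sodium phosphate and 100 mM NaCl, at 25 °C, read at 405 nm. Final: 6 mM sodium taurocholate, 3% acetonitrile, 3% DMSO, 10 ng/mL CEase. 5 min preincubation before enzyme start. Duplicates at five inhibitor concentrations; IC50 fitted by non-linear regression to v = v0/(1+[I]/IC50).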

Acetylcholinesterase = Acetylcholinesterase (Electrophorus electricus, UniProt O42275); test: Inhibition of electric eel AChE
Chain of Acetylcholinesterase (O42275 whole entry): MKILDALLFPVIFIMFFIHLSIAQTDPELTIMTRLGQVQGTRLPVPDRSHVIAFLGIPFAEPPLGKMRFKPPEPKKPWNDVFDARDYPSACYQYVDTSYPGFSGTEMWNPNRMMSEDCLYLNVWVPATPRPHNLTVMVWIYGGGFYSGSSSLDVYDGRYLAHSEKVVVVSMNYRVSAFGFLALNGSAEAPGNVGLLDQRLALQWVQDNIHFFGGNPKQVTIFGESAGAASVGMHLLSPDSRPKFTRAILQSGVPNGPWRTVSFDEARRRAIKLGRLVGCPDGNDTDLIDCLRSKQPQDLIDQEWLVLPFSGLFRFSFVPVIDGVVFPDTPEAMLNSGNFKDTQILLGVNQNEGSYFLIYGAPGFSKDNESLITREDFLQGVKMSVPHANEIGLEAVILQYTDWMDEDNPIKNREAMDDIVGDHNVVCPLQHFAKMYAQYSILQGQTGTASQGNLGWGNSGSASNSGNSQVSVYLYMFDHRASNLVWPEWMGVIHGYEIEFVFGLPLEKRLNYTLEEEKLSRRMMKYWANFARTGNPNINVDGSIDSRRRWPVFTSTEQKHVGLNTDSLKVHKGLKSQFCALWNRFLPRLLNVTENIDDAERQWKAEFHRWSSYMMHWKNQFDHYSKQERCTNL

Prothrombin [3] = biological target: T1, Prothrombin (Homo sapiens, UniProt P00734); test: Inhibition of human thrombin using H-D-Phe-L-Pip-Arg-para-nitroanilide as substrate assessed as residual activity at 10 uM after 5 mins relative to control
Summary of the method: (§1)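 Residual enzyme activity is determined in duplicate experiments in the presence of the inhibitor at a single concentration (10). Activity is expressed relative to an uninhibited control.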

[4] = biological target: Procathepsin L (Homo sapiens) (UniProt P07711); test: Inhibition of human cathepsin L using Z-Phe-ArgpNA as substrate assessed as residual activity at 50 uM by spectrophotometric analysis relative to control
Chain of Procathepsin L (Homo sapiens) (P07711 114-333 limits assumed): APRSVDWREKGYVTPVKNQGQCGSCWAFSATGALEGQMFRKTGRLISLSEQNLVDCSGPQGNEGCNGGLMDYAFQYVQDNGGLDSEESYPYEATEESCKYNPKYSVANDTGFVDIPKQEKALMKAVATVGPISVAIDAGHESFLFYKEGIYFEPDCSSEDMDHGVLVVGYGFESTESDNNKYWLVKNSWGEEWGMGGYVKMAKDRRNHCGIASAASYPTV
Summary of the method: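 Residual human cathepsin L activity is determined in duplicate with the inhibitor at a single concentration (50). Activity is expressed relative to an uninhibited control.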

[5] = Inhibition of bovine trypsin Suc-Ala-Ala-Pro-Arg-para-nitroanilide as substrate after 10 mins; parameters: species or system Bos taurus
[6] = biological target: T2, Neutrophil elastase (Homo sapiens) (UniProt P08246); test: Inhibition of human leukocyte elastase assessed as residual activity at 10 uM relative to control
T2 sequence (whole entry): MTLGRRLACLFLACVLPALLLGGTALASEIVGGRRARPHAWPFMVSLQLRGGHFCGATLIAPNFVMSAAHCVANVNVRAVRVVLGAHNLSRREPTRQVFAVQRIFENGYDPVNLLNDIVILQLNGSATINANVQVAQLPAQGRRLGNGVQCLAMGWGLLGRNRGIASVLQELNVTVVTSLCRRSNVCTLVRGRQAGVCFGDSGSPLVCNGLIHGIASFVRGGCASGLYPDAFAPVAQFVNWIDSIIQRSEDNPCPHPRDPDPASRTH
Summary of the method: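 Residual enzyme activity measured in duplicate at one inhibitor concentration; more than 90% residual activity scored as no inhibition.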

Bos taurus [7] = species on record: Bos taurus; test: Inhibition of bovine trypsin Suc-Ala-Ala-Pro-Arg-para-nitroanilide as substrate assessed as residual activity at 10 uM after 10 mins relative to control; summary of the method: as §1
Neutrophil elastase = biological target: T3, Neutrophil elastase (Homo sapiens, UniProt P08246); test: Inhibition of human leukocyte elastase
T3 sequence (P08246 whole entry): T2 sequence (whole entry)

[8] = Competitive inhibition of porcine cholesterol esterase using para-nitrophenyl butyrate as substrate by Lineweaver-Burk plot analysis; parameters: species or system Sus scrofa
[9] = Inhibition of bovine chymotrypsin; parameters: species or system Bos taurus
Prothrombin [10] = biological target: T1, Prothrombin; test: Inhibition of human thrombin using H-D-Phe-L-Pip-Arg-para-nitroanilide as substrate after 5 mins
[11] = Uncompetitive inhibition of porcine cholesterol esterase using para-nitrophenyl butyrate as substrate by Lineweaver-Burk plot analysis; parameters: species or system Sus scrofa
[12] = biological target: Acetylcholinesterase (Electrophorus electricus) (UniProt O42275); test: Inhibition of electric eel AChE assessed as residual activity at 10 uM relative to control; summary of the method: as §1
Chain of Acetylcholinesterase (Electrophorus electricus) (O42275 24-633 limits assumed): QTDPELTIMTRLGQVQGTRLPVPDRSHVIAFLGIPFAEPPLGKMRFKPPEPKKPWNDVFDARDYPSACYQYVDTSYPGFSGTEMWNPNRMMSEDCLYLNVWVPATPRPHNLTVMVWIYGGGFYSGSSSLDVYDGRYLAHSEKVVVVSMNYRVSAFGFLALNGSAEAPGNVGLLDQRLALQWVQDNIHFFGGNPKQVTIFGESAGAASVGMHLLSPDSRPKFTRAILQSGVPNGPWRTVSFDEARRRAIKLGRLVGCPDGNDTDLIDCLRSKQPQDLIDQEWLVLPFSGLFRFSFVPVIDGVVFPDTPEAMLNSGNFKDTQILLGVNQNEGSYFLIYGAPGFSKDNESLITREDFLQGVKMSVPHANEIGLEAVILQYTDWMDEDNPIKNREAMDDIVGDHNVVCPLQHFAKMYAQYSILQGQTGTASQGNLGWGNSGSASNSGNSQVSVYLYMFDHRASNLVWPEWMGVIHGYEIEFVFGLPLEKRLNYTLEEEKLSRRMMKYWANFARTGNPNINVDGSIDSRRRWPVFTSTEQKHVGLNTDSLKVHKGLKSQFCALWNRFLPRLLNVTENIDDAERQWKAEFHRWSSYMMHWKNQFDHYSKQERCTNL

Sus scrofa = species on record: Sus scrofa; test: Inhibition of porcine cholesterol esterase using para-nitrophenyl butyrate as substrate assessed as residual activity at 25 uM preincubated for 5 mins by spectrophotometric analysis relative to control
Summary of the method: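 Porcine CEase read spectrophotometrically at 405 nm, 25 °C, with para-nitrophenyl butyrate. Buffer: 100 mM sodium phosphate, 100 mM NaCl. Final concentrations: 6 mM sodium taurocholate, 3% acetonitrile, 3% DMSO, 10 ng/mL enzyme. Inhibitor and substrate mixed and held 5 min, then enzyme added to start. Residual activity taken from duplicates at one inhibitor concentration.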

O=[N+]([O-])c1ccc2nc(-c3ccccc3)cc(-c3ccccc3)c2c1 showed an Activity (Bos taurus [1]) of over 90%, an IC50 [2] of at least 20 µM and an IC50 (Acetylcholinesterase) of at least 37 µM. It also gave an Activity (Prothrombin [3]) of over 90%, an Activity [4] of over 90% and an IC50 [5] of at least 51 µM. For the same compound, the Activity [6] was over 90%.

O=[N+]([O-])c1ccc2nc(-c3c[nH]c4ccccc34)cc(-c3ccccc3)c2c1 gave an Activity (Bos taurus [7]) of over 90%, an IC50 [2] of 1.98 µM and an IC50 (Neutrophil elastase) of 0.63 µM. For the same compound, the Ki [8] was 0.66 µM, the IC50 (Acetylcholinesterase) was 22.9 µM and the IC50 [9] was at least 30 µM. It also gave an Activity [4] of over 90%, an IC50 (Prothrombin [10]) of at least 30 µM and a Ki [11] of 7 µM.

For Oc1ccc(-c2cc(-c3ccccc3)c3cc(Cl)ccc3n2)cc1, the Activity (Bos taurus [1]) was over 90%, the IC50 [2] was at least 20 µM and the Activity [12] was over 90%. The Activity [4] was over 90%, the IC50 [5] was at least 51 µM and the IC50 (Prothrombin [10]) was at least 30 µM. For the same compound, the Activity [6] was over 90%.

Compound COc1ccc(-c2cc(-c3ccccc3)c3cc([N+](=O)[O-])ccc3n2)cc1 has an Activity (Bos taurus [7]) of over 90%, an Activity (Bos taurus [1]) of over 90% and an IC50 [2] of at least 20 µM. The Activity (Sus scrofa) was over 90%, the IC50 (Acetylcholinesterase) was at least 37 µM and the Activity [4] was over 90%. The IC50 (Prothrombin [10]) was at least 30 µM and the Activity [6] was over 90%.

With COc1ccc(-c2cc(-c3ccccc3)c3cc(Cl)ccc3n2)cc1 the Activity (Bos taurus [7]) was over 90%, the Activity (Bos taurus [1]) was over 90% and the IC50 [2] was at least 20 µM. For the same compound, the Activity [12] was over 90%, the IC50 (Neutrophil elastase) was at least 28 µM and the Activity [4] was over 90%. The IC50 (Prothrombin [10]) was at least 30 µM.

Work on Clc1ccc2nc(-c3ccccc3)cc(-c3ccccc3)c2c1 yielded an Activity (Bos taurus [7]) of over 90%, an Activity (Bos taurus [1]) of over 90% and an IC50 [2] of at least 20 µM. For the same compound, the Activity [12] was over 90%, the IC50 (Neutrophil elastase) was at least 28 µM and the Activity (Prothrombin [3]) was over 90%. For the same compound, the Activity [4] was over 90%.

Clc1ccc2nc(-c3c[nH]c4ccccc34)cc(-c3ccccc3)c2c1 showed an Activity (Bos taurus [7]) of over 90%, an Activity (Bos taurus [1]) of over 90% and an IC50 [2] of 1.33 µM. For the same compound, the IC50 (Neutrophil elastase) was 4.22 µM, the IC50 (Acetylcholinesterase) was at least 37 µM and the Activity [4] was over 90%. The IC50 (Prothrombin [10]) was at least 30 µM.

Work on Cc1ccc(-c2cc(-c3ccccc3)c3cc(Cl)ccc3n2)cc1 yielded an Activity (Bos taurus [1]) of over 90%, an IC50 [2] of at least 20 µM and an Activity [12] of over 90%. It also gave an IC50 (Neutrophil elastase) of at least 28 µM, an Activity (Prothrombin [3]) of over 90% and an Activity [4] of over 90%. It also gave an IC50 [5] of at least 51 µM.

Cc1ccc(-c2cc(-c3ccccc3)c3cc([N+](=O)[O-])ccc3n2)cc1 showed an Activity (Bos taurus [7]) of over 90%, an Activity (Bos taurus [1]) of over 90% and an IC50 [2] of at least 20 µM. The Activity [12] was over 90%, the IC50 (Neutrophil elastase) was at least 28 µM and the Activity [4] was over 90%. The IC50 (Prothrombin [10]) was at least 30 µM.

O=[N+]([O-])c1ccc2nc(-c3cccc(Br)c3)cc(-c3ccccc3)c2c1 showed an Activity (Bos taurus [7]) of over 90%, an Activity (Bos taurus [1]) of over 90% and an IC50 [2] of at least 20 µM. For the same compound, the Activity [12] was over 90%, the IC50 (Neutrophil elastase) was at least 28 µM and the Activity (Prothrombin [3]) was over 90%. For the same compound, the Activity [4] was over 90%.

Clc1ccc2nc(-c3cccc(Br)c3)cc(-c3ccccc3)c2c1 gave an Activity (Bos taurus [1]) of over 90%, an IC50 [2] of at least 20 µM and an Activity [12] of over 90%. It also gave an IC50 (Neutrophil elastase) of at least 28 µM, an Activity (Prothrombin [3]) of over 90% and an Activity [4] of over 90%. It also gave an IC50 [5] of at least 51 µM.

O=[N+]([O-])c1ccc2nc(-c3ccc(O)cc3)cc(-c3ccccc3)c2c1 gave an Activity (Bos taurus [7]) of over 90%, an Activity (Bos taurus [1]) of over 90% and an IC50 [2] of at least 20 µM. The Activity [12] was over 90%, the IC50 (Neutrophil elastase) was 2.91 µM and the Activity [4] was over 90%. For the same compound, the IC50 (Prothrombin [10]) was at least 30 µM.
